Compound activity (PubChem)
CaV13 FRET inh: Disruptors of the CACNA1D IQ motif to Ca2+-dependent inactivation inhibitor domain association, primary screening, Förster resonance energy transfer in intact living …; HEK cells, CFP/YFP FRET ICDI-IQ, plate reader, 10 min; percent FRET-ratio fall versus neutral wells; inhibition, % at 12.3 µM; 0.098% of 340,000 active;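 active = mean replicate inhibition of at least 30% and at least 1% of replicates passing that level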
XiGFP reactiv: X-chromosome reactivation activator; XiGFP mouse fibroblasts, % GFP-positive cells imaging, 3 d; cells co-treated with 5-aza-dC sensitizer; scaled so ellipticine positive control = 100%; activation, % at 7.58 µM; 0.055% of 360,000 active;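 active = mean normalized replicate activation at least 10% and every replicate at or above 10%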
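material = 68-5-11 XiGFP fibroblast line | medium = DMEM plus 5-aza-dC sensitizer | schedule = 3 days compound exposure | benchmarks = positive control ellipticine, 6 µM final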
ERAP1 HTS inh: blocks human ERAP1 aminopeptidase activity | Q9NZ08 | recombinant ERAP1, Leu-AMC fluorescence, 60 min | inhibition, % at 10.7 µM | 0.15% of 340,000 active | AID 652197;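 active = mean replicate inhibition of at least 30%, or all replicates individually reaching that 30% level; inactive = mean below 30% and not every replicate reaching it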
Target sequence (Q9NZ08 whole entry, looked up): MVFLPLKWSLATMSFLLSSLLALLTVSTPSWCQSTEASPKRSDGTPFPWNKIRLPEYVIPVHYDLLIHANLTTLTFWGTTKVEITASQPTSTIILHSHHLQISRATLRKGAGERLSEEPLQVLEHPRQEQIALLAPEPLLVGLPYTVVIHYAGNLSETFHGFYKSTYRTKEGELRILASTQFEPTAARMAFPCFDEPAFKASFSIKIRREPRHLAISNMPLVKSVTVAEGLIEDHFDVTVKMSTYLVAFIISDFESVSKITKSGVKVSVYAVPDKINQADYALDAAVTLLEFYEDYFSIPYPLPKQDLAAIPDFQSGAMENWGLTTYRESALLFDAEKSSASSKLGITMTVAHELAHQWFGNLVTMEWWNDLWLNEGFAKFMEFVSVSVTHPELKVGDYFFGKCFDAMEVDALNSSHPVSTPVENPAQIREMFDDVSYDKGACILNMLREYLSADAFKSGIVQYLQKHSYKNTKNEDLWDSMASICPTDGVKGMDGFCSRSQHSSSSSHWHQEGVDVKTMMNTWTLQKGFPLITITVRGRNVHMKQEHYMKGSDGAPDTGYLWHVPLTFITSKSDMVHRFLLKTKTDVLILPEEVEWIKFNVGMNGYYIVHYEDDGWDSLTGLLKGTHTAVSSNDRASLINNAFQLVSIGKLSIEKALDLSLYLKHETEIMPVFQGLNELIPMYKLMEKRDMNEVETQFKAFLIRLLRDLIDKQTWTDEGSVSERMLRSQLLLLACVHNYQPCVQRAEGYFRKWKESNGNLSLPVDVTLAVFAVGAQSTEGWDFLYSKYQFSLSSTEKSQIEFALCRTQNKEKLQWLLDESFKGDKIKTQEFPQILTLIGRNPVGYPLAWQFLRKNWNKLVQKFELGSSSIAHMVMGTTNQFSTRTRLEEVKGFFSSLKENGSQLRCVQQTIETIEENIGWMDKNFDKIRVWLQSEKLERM
PvdQ inh: P. aeruginosa PvdQ acylase inhibition; inhibition, % at 10 µM; purified PvdQ acylase, fluorescence plate reader; AID 488965; 0.063% of 340,000 active; in the data active = inhibition above about 30%, passing the limit was not always enough
Numbers stand for hits; - = inactive; . = no result given; + = active, no number. The list is not random: actives were taken first. Their share in the collection is about 0.27%.

SMILES	CaV13 FRET inh	XiGFP reactiv	ERAP1 HTS inh	PvdQ inh
Cc1ccc(CCNC(=O)CCS(=O)(=O)c2ccc(Br)cc2)cc1	-	-	-	30.5
O=C(O)CCc1nc(-c2ccc(Cl)cc2)no1	-	.	.	35.5
COC(=O)C1=C(C)N(Cc2ccccc2)C(=NCc2ccccc2)N[C@H]1c1cccc(F)c1	-	-	53	-
CCS(=O)(=O)N1CC2(CN(C(=O)Nc3cccc(F)c3)[C@H](CO)c3c2c2ccc(OC)cc2n3C)C1	.	-	.	.
CCN1CCCC1CNS(=O)(=O)c1cccc(C(F)(F)F)c1 (stereo not given)	.	-	30	-
CC(=O)OC(C[N+]1(C)CCCCCC1)c1ccccc1 (stereo not given)	-	-	-	-
CNC[C@@H]1Oc2c(N)cccc2C(=O)N(C)C[C@@H]1C	.	-	.	.
